Reference: ChEMBL document CHEMBL3286213, “Exploration of the dihydropyrimidine scaffold for the development of new potential anti-inflammatory agents blocking prostaglandin E₂ synthase-1 enzyme (mPGES-1)” (Eur J Med Chem, 2014)
Activity calls are given as the source filed them. No cut-off for these calls is given here.

Legend:
[1] = target: T1, Prostaglandin E synthase (Homo sapiens, UniProt O14684); test: Inhibition of mPGES-1 in interleukin-1 beta-stimulated human A549 cell microsomes assessed as reduction in PGE2 production using PGH2 as substrate treated for 15 mins prior to substrate addition measured after 1 min by RP-HPLC analysis
T1 sequence (O14684 whole entry): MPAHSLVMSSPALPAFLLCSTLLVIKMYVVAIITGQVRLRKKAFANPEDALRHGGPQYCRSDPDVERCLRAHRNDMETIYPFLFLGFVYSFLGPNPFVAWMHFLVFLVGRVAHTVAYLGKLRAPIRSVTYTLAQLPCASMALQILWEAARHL
Procedure, shortened: (§1)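 Diluted in 0.1 M potassium phosphate pH 7.4 with 2.5 mM GSH. Compound or vehicle 15 min at 4 °C, then PGH2 added, 1 min. Stopped with FeCl2/citric acid plus 11β-PGE2 internal standard. PGE2 by SPE and RP-HPLC. Mean ± SE.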

[2] = Retention time of the compound by RP-HPLC analysis; assay type: physicochemical
Procedure, shortened: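 RP-HPLC with eluent A 0.1% TFA in water and eluent B 0.1% TFA in CH3CN, detection at 280 nm.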

[3] = target: T2, Prostaglandin E synthase (Homo sapiens) (UniProt O14684); test: Inhibition of mPGES-1 in interleukin-1 beta-stimulated human A549 cell microsomes assessed as reduction in PGE2 production using PGH2 as substrate at <10 uM treated for 15 mins prior to substrate addition measured after 1 min by RP-HPLC analysis; procedure, shortened: as §1
T2 sequence (whole entry): T1 sequence (O14684 whole entry)

[4] = target: T2, Prostaglandin E synthase (Homo sapiens); test: Inhibition of mPGES-1 in interleukin-1 beta-stimulated human A549 cell microsomes assessed as reduction in PGE2 production using PGH2 as substrate at 10 uM treated for 15 mins prior to substrate addition measured after 1 min by RP-HPLC analysis; procedure, shortened: as §1

SMILES	IC50 [1]	Retention_time [2]	inhibition [3]	inhibition [4]
CCOC(=O)C1=C(C(=O)c2ccc(OC)cc2)[C@H](c2cccc(-c3ccc(C#N)cc3)n2)NC(=O)N1	–	20.8 min	inactive	–
CCOC(=O)C1=C(C(=O)c2ccc(OC)cc2)C(c2cccc(OCC)c2)NC(=O)N1 (configuration not stated)	–	22.9 min	inactive	–
CCOC(=O)C1=C(C(=O)c2ccc(OC)cc2)C(c2ccc(-c3cccc(C(F)(F)F)c3)o2)NC(=S)N1 (configuration not stated)	> 30 µM	32.3 min	–	37%
CCOC(=O)C1=C(C(=O)c2ccc(OC)cc2)C(c2cccc(C=O)c2)NC(=O)N1 (configuration not stated)	–	24.7 min	inactive	–
CCOC(=O)C1=C(C(=O)c2ccc(OC)cc2)[C@H](c2coc3c(Br)cc(Br)cc3c2=O)NC(=O)N1	–	26.4 min	inactive	–

The remaining lines, values ahead:

IC50 [1]	Retention_time [2]	inhibition [3]	inhibition [4]	SMILES
4.16 µM	34.2 min	–	–	CCOC(=O)C1=C(C(=O)c2ccc(OC)cc2)[C@H](c2ccc(-c3cccc(C(F)(F)F)c3)o2)NC(=O)N1
7.56 µM	30.3 min	–	–	CCOC(=O)C1=C(C(=O)c2ccc(OC)cc2)[C@H](c2ccc(-c3cccc(C(F)(F)F)c3)o2)NC(=O)N1C
–	26.7 min	inactive	–	CCOC(=O)C1=C(C)N(C)C(=O)NC1c1ccc(-c2cccc(C(F)(F)F)c2)o1 (configuration not stated)
